Measurements from ChEMBL document CHEMBL3425438, “Investigation of (E)-3-[4-(2-Oxo-3-aryl-chromen-4-yl)oxyphenyl]acrylic Acids as Oral Selective Estrogen Receptor Down-Regulators” (J Med Chem, 2015).
In brackets after ≈: the same amount, converted by molar mass.

How the values were obtained:
[1] = target: Voltage-gated inwardly rectifying potassium channel KCNH2 (Homo sapiens, UniProt Q12809); test: Inhibition of hERG channel by electrophysiology; type: toxicity
[2] = Free plasma concentration in rat by LC-UV-MS analysis; type: ADME, cell-free
Summary of the method: (§1)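 Equilibrium dialysis in plasma of the matching species at 37 °C; free and bound concentrations quantified by LC-UV-MS; reported as % free.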

[3] = Intrinsic clearance in rat hepatocytes measured per 10^6 cells; type: ADME, cell-based, Hepatocyte; details: read-out: CLH
[4] = Thermodynamic solubility of the compound in 0.1 M aqueous phosphate buffer at 25 degC at pH 7.4 after 24 hrs; type: physicochemical; details: read-out: Therm_solubility
[5] = Volume of distribution at steady state in CD-1 mouse at 0.5 mg/kg, iv; type: ADME, organism-based; set-up: dose 0.5 mg/kg, route intravenous; details: in vivo, read-out: Vdss
Summary of the method: (§2)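 Fed CD-1 mice or Alderley Park Han Wistar rats, two animals per study; IV 0.5 mg/kg as aqueous solution of DMSO and cyclodextrin; clearance and Vss derived.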

[6] = Oral bioavailability in CD-1 mouse at 50 mg/kg using 0.5% polysorbate suspension; type: ADME, organism-based; details: in vivo
Summary of the method: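 Fed CD-1 mice, two per study; oral 50 mg/kg 0.5% polysorbate suspension; IV reference 0.5 mg/kg aqueous DMSO/cyclodextrin.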

[7] = Volume of distribution at steady state in Alderley Park Han Wistar rat at 0.5 mg/kg, iv; type: ADME, organism-based; set-up: dose 0.5 mg/kg, route intravenous; details: in vivo, read-out: Vdss; summary of the method: as §2
[8] = Free plasma concentration in mouse by LC-UV-MS analysis; type: ADME, cell-free; summary of the method: as §1
[9] = Free plasma concentration in human by LC-UV-MS analysis; type: ADME, cell-free; summary of the method: as §1
MCF7 = test: Inhibition of cell proliferation in human MCF7 cells after 7 days by laser scanning imaging cytometer analysis; type: functional, cell-based; details: MCF7, 168 h
Summary of the method: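 MCF-7 cells plated in reduced-serum medium the day before; concentration response for 7 days; cell number by nucleic acid stain, read on laser scanning imaging cytometer; EC50 for decrease in proliferation.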

[10] = Oral bioavailability in Alderley Park Han Wistar rat at 1 mg/kg using 5% DMSO, 95% of a 30% aqueous cyclodextrin solution; type: ADME, organism-based; details: in vivo
Summary of the method: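 Fed Han Wistar rats, two per study; oral 1 mg/kg solution in 5% DMSO, 95% of a 30% aqueous cyclodextrin solution; IV reference 0.5 mg/kg in aqueous DMSO/cyclodextrin.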

[11] = Dissociation constant, pKa of the compound by potentiometric analysis […] phenol; type: physicochemical
Summary of the method: (§3)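 pKa (acid and phenol) by potentiometric titration.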

Estrogen receptor [12] = target: T1, Estrogen receptor (Homo sapiens, UniProt P03372); test: Binding affinity to ER alpha (unknown origin) by LanthaScreen TR-FRET competitive binding assay
T1 sequence (P03372 whole entry): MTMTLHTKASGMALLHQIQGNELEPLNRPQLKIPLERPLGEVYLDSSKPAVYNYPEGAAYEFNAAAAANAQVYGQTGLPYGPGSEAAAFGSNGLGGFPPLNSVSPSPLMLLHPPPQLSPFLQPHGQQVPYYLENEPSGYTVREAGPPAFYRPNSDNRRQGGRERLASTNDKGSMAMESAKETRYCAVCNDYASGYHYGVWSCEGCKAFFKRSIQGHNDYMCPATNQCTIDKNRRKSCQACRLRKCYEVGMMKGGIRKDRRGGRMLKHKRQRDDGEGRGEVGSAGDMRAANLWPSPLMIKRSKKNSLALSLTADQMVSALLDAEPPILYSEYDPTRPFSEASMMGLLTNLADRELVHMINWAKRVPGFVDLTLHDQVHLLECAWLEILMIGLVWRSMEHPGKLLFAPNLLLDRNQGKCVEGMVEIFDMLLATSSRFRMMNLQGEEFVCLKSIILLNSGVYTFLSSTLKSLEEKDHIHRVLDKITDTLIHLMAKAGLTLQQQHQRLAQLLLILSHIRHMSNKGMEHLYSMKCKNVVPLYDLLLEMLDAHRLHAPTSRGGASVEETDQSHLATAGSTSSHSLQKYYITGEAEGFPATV
Summary of the method: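 LanthaScreen TR-FRET ERα competitive binding; 12-point half-log concentration response; TR-FRET emission ratio read on microplate reader; IC50 reported.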

Estrogen receptor [13] = target: T1, Estrogen receptor; test: Suppression of ER alpha in human MCF7 cells after 24 hrs by immunostaining analysis; type: cell-based
[14] = Octanol-buffer partition coefficient, log D of the compound at ratio of 1:100 at pH 7.4 by shake-flask method; type: physicochemical
[15] = Intrinsic clearance in human hepatocytes measured per 10^6 cells; type: ADME, cell-based, Hepatocyte; details: read-out: CLH
[16] = Dissociation constant, pKa of the compound in acidic medium by potentiometric analysis; type: physicochemical; summary of the method: as §3
[17] = Intrinsic clearance in mouse hepatocytes measured per 10^6 cells; type: ADME, cell-based, Hepatocyte; details: read-out: CLH
Estrogen receptor [18] = target: T1, Estrogen receptor; test: Antagonist activity at ER alpha in human MCF7 cells assessed as inhibition of estradiol-induced PR expression treated for 24 hrs after incubation with estradiol for 30 mins by laser scanning imaging cytometer analysis; type: cell-based
[19] = Oral bioavailability in Alderley Park Han Wistar rat at 5 mg/kg using HPMC/tween suspension; type: ADME, organism-based; details: in vivo
Summary of the method: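 Fed Han Wistar rats, two per study; oral HPMC/tween suspension at 1, 5 or 50 mg/kg as stated per line; IV reference 0.5 mg/kg in aqueous DMSO/cyclodextrin.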

[20] = Oral bioavailability in CD-1 mouse at 20 mg/kg using propylene glycol suspension; type: ADME, organism-based; details: in vivo
Summary of the method: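 Fed CD-1 mice, two per study; oral 20 mg/kg propylene glycol suspension; IV reference 0.5 mg/kg aqueous DMSO/cyclodextrin.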

[21] = Apparent permeability from apical to basolateral side in human Caco2 cells; type: ADME, cell-based; details: Caco-2
[22] = Oral bioavailability in Alderley Park Han Wistar rat at 2 mg/kg using propylene glycol solution; type: ADME, organism-based; details: in vivo
Summary of the method: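 Fed Han Wistar rats, two per study; oral 2 mg/kg propylene glycol solution; IV reference 0.5 mg/kg aqueous DMSO/cyclodextrin.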

[23] = Clearance in Alderley Park Han Wistar rat at 0.5 mg/kg, iv; type: ADME, organism-based; set-up: dose 0.5 mg/kg, route intravenous; details: in vivo
[24] = Clearance in CD-1 mouse at 0.5 mg/kg, iv; type: ADME, organism-based; set-up: dose 0.5 mg/kg, route intravenous; details: in vivo
[25] = Drug metabolism in rat hepatocytes assessed as formation of glucuronide conjugates by LC-UV-MS analysis; type: ADME, cell-based, Hepatocyte
[26] = Drug metabolism in rat hepatocytes assessed as formation of sulphate metabolite by LC-UV-MS analysis; type: ADME, cell-based, Hepatocyte
[27] = Drug metabolism in rat hepatocytes assessed as formation of acyl glucuronide conjugates by LC-UV-MS analysis; type: ADME, cell-based, Hepatocyte

Sequence of Voltage-gated inwardly rectifying potassium channel KCNH2 (Q12809 whole entry): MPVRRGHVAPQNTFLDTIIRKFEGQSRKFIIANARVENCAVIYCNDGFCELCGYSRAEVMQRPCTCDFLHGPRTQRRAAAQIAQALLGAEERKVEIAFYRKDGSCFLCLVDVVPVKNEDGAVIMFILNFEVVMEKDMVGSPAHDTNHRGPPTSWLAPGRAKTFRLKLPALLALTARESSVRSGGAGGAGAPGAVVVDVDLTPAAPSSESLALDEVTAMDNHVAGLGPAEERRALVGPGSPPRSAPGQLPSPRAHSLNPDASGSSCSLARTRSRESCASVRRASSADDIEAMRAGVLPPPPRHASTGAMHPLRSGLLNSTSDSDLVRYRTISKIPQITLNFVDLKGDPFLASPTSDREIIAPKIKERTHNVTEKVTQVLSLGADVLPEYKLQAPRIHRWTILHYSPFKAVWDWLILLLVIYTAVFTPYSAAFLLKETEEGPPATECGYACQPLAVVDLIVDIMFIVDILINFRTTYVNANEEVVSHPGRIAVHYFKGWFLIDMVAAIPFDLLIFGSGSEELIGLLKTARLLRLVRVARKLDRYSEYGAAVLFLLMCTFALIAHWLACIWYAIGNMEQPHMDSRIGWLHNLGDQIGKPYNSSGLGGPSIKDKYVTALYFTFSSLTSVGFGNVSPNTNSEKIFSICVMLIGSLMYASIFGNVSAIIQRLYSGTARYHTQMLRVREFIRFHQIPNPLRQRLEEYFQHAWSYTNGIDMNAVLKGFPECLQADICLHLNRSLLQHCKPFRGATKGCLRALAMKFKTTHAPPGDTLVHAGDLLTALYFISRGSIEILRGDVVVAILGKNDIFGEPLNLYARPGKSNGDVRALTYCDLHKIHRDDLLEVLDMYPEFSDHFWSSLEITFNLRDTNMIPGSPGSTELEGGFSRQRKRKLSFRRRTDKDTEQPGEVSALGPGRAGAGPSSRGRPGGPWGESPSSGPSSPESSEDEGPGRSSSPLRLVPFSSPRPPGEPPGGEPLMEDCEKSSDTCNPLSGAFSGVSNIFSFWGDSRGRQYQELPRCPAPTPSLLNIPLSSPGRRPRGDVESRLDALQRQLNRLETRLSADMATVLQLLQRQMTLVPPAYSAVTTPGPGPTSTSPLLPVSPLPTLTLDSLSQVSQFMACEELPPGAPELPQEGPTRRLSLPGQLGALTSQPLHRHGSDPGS

SMILES: CC/C(=C(\c1ccc(O)cc1)c1ccc(/C=C/C(=O)O)cc1)c1ccccc1
- IC50 [1]: > 100000 nM
- fraction unbound [2]: 0.0009
- hepatocyte CLint [3]: 12 µL/min/1e6 cells
- solubility thermodynamic at 24 h [4]: 200 µM (≈ 74.1 µg/mL)

SMILES: CC/C(=C(\c1ccccc1)c1ccc(/C=C/C(=O)O)cc1)c1ccccc1
- Vd [5]: 1.1 L/kg
- bioavailability [6]: 62%
- Vd [7]: 0.5 L/kg
- fraction unbound [8]: 0.064
- fraction unbound [9]: < 0.002
- EC50 (MCF7): 300 nM
- fraction unbound [2]: < 0.0001
- bioavailability [10]: 68%

SMILES: Cc1cc2c(Cc3ccc(/C=C/C(=O)O)cc3)c(-c3ccc(OC(F)(F)F)cc3)c(=O)oc2cc1O
- pKa [11]: 7.6
- IC50 (Estrogen receptor [12]): 10 nM
- IC50 (Estrogen receptor [13]): 320 nM
- logD [14]: 3.1
- hepatocyte CLint [15]: 17 µL/min/1e6 cells
- hepatocyte CLint [3]: 37 µL/min/1e6 cells

SMILES: O=C(O)/C=C/c1ccc(Cc2c(-c3ccccc3)c(=O)oc3cc(O)ccc23)cc1
- Vd [5]: 4.7 L/kg
- pKa [11]: 7.7
- pKa [16]: 4.4
- Vd [7]: 1.4 L/kg
- hepatocyte CLint [17]: 87 µL/min/1e6 cells
- IC50 (Estrogen receptor [12]): 8.1 nM
- fraction unbound [8]: 0.012
- IC50 (Estrogen receptor [18]): 1500 nM
- bioavailability [19]: 67%
- IC50 (Estrogen receptor [13]): 1180 nM
- bioavailability [20]: 0%
- fraction unbound [9]: 0.012
- EC50 (MCF7): 260 nM
- logD [14]: 1.5
- Papp A→B [21]: 10 ×10⁻⁶ cm/s
- fraction unbound [2]: 0.0098
- hepatocyte CLint [15]: 18 µL/min/1e6 cells
- hepatocyte CLint [3]: 120 µL/min/1e6 cells
- solubility thermodynamic at 24 h [4]: 470 µM (≈ 187 µg/mL)
- bioavailability [22]: 0%
- clearance [23]: 67 mL/min/kg
- clearance [24]: 210 mL/min/kg

SMILES: O=C(O)/C=C/c1ccc(Cc2c(-c3ccc(F)cc3)c(=O)oc3cc(O)ccc23)cc1
- Drug metabolism [25]: metabolite_detected
- IC50 (Estrogen receptor [12]): 9 nM
- IC50 (Estrogen receptor [13]): 1280 nM
- Drug metabolism [26]: metabolite_detected
- Drug metabolism [27]: metabolite_detected

SMILES: Cc1cc(F)ccc1-c1c(Cc2ccc(/C=C/C(=O)O)cc2)c2ccc(O)cc2oc1=O
- pKa [11]: 7.7
- IC50 (Estrogen receptor [12]): 3.9 nM
- IC50 (Estrogen receptor [13]): 117 nM
- logD [14]: 2.1
- hepatocyte CLint [15]: 11 µL/min/1e6 cells
- hepatocyte CLint [3]: 81 µL/min/1e6 cells

SMILES: Cc1cc(F)ccc1-c1c(Oc2ccc(/C=C/C(=O)O)cc2)c2ccc(O)cc2oc1=O
- pKa [11]: 7.1
- pKa [16]: 3.9
- Vd [7]: 0.9 L/kg
- hepatocyte CLint [17]: 68 µL/min/1e6 cells
- IC50 (Estrogen receptor [12]): 0.4 nM
- fraction unbound [8]: 0.028
- IC50 (Estrogen receptor [18]): 27 nM
- bioavailability [19]: 5%
- IC50 (Estrogen receptor [13]): 21 nM
- fraction unbound [9]: 0.0025
- EC50 (MCF7): 4.5 nM
- logD [14]: 1.6
- Papp A→B [21]: 19 ×10⁻⁶ cm/s
- fraction unbound [2]: 0.0051
- hepatocyte CLint [15]: 32 µL/min/1e6 cells
- hepatocyte CLint [3]: 50 µL/min/1e6 cells
- solubility thermodynamic at 24 h [4]: > 2000 µM
- clearance [23]: 35 mL/min/kg
